Measurements reported in ChEMBL document CHEMBL4680213, “Novel androgen receptor antagonist identified by structure-based virtual screening, structural optimization, and biological evaluation” (Eur J Med Chem, 2020).
Active and inactive are the calls of the source. The calls are words filed in the database; no cut-off is given here.

How the values were obtained:
[1] = target: T1, Androgen receptor (Homo sapiens) (UniProt P10275); assay: Displacement of fluormone-AL green from GST-tagged androgen receptor LBD (unknown origin) at 10 uM measured after 4 hrs by fluorescence polarization assay; conditions: filed as antagonist
T1 sequence (whole entry): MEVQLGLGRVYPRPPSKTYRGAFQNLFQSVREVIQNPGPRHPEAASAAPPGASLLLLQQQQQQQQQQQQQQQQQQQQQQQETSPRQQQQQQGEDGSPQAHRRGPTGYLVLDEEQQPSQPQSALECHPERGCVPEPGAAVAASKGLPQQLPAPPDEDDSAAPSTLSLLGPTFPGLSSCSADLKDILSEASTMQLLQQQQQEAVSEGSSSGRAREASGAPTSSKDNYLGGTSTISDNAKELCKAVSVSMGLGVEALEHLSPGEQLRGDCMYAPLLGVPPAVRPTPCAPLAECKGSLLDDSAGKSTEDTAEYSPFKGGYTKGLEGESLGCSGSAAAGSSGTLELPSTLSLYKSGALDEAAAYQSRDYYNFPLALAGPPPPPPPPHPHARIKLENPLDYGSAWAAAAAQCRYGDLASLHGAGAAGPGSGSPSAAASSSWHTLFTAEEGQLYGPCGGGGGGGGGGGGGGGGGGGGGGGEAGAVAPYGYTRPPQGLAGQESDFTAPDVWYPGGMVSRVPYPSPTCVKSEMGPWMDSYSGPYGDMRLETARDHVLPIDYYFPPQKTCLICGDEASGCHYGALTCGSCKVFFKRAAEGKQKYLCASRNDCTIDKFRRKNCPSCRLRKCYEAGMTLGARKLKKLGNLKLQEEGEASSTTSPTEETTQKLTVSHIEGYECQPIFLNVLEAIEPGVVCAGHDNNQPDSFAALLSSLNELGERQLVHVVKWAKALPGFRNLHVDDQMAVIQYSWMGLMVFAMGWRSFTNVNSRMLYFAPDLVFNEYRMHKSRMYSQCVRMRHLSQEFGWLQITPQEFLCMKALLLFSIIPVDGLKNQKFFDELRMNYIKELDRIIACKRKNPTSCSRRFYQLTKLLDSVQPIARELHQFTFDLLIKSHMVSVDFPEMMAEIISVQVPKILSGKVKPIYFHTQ
Outline: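 PolarScreen AR competitor assay. Compound mixed with GST-tagged AR-LBD and Fluormone AL Green in AR Green assay buffer, incubated 4 h at room temperature protected from light. Fluorescence polarization (mP) measured.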

Androgen receptor [2] = target: T2, Androgen receptor (Homo sapiens, UniProt P10275); type: cell-based, LNCaP
T2 sequence (P10275 whole entry): T1 sequence (whole entry)

LNCaP [3] = assay: Effect on prostate specific antigen mRNA expression in human LNCaP cells at 0.1 to 10 uM measured after 48 hrs by SYBR green dye based qPCR analysis; type: functional, cell-based; conditions: dose 0.1-10 µM
Outline: (§1)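 LNCaP cells kept in medium with 5% charcoal-stripped serum in six-well plates. Treated with DHT 5 nM plus compound at 0.1, 1 or 10 μM, or DMSO. mRNA extracted 48 h after treatment, reverse transcribed and quantified by qPCR.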

[4] = target: T1, Androgen receptor (Homo sapiens); assay: Antagonist activity at androgen receptor in human LNCaP cells assessed as reduction in DHT-induced TMPRSS2 mRNA expression after 48 hrs by SYBR green dye based qPCR analysis; type: cell-based; conditions: filed as antagonist; outline: as §1
NIH3T3 = assay: Cytotoxicity against mouse NIH/3T3 cells assessed as reduction in cell viability at 50 uM after 24 hrs by MTT assay; type: cell-based; conditions: nih3t3, 24 h
LNCaP [5] = assay: Antiproliferative activity against human LNCaP cells assessed as reduction in cell proliferation measured after 72 hrs by MTT assay; type: functional, cell-based
Outline: (§2)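 LNCaP, C4-2, PC3 and DU145 seeded in RPMI-1640 with 5% charcoal-stripped serum (LNCaP 3×10^3, the others 1.5×10^3 cells/well). After 24 h at 37 °C, treated with 5 nM DHT and serial compound dilutions for 72 h. MTT 4 h, formazan dissolved overnight in 10% SDS-0.1% HCl-PBS. A570 read with 650 nm reference.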

PC-3 = assay: Antiproliferative activity against human PC-3 cells assessed as reduction in cell proliferation measured after 72 hrs by MTT assay; type: functional, cell-based; outline: as §2
DU-145 = assay: Antiproliferative activity against human DU-145 cells assessed as reduction in cell proliferation measured after 72 hrs by MTT assay; type: functional, cell-based; outline: as §2
LNCaP C4-2 = assay: Antiproliferative activity against human LNCaP C4-2 cells assessed as reduction in cell proliferation measured after 72 hrs by MTT assay; type: functional, cell-based; outline: as §2
[6] = target: T3, Prostate-specific antigen (Homo sapiens, UniProt P07288); assay: Inhibition of prostate specific antigen in human LNCaP cells; type: cell-based
T3 sequence (P07288 whole entry): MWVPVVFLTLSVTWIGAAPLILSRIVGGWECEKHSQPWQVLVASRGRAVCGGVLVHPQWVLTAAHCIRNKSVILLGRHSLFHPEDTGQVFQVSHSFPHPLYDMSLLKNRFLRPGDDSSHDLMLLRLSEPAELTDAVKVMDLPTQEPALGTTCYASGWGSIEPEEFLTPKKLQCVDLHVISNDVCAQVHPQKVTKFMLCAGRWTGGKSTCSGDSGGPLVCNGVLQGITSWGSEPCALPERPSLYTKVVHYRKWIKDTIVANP

[7] = target: T1, Androgen receptor (Homo sapiens); assay: Antagonist activity at androgen receptor in human LNCaP cells transfected with ARR2 PB-eGFP assessed as inhibition of DHT-induced transcriptional activity at 10 uM measured after 3 days by fluorescence assay relative to control; type: cell-based; conditions: filed as antagonist, time 3.0 day
Outline: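 LNCaP-ARR2PB-eGFP reporter cells in RPMI-1640 starved 5 days in 5% charcoal-stripped serum. Seeded at 3.5×10^4 cells/well, 24 h at 37 °C, 5% CO2. Co-treated with 5 nM DHT and compound at 10 µM (screen) or 0–50 µM. Fluorescence read after 3 days (ex 485, em 535 nm).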

Androgen receptor [8] = target: T2, Androgen receptor; assay: Displacement of fluormone-AL green from GST-tagged androgen receptor LBD (unknown origin) measured after 4 hrs by fluorescence polarization assay

With `Brc1ccc(C2Nc3ccc4ccccc4c3C3C=CCC32)cc1` (stereo unspecified) the inhibition [1] was “Active”, the IC50 (Androgen receptor [2]) was 150 nM and the Activity (LNCaP [3]) was “Active”. For the same compound, the Activity [4] was “Dose-dependent effect”, the Activity (NIH3T3) was “Non-Toxic” and the Activity (LNCaP [5]) was “Active”. The Activity (PC-3) was “Active”, the Activity (DU-145) was “Active” and the Activity (LNCaP C4-2) was “Active”.
In the case of `CNC(=O)c1ccc(N2C(=S)N(c3ccc(C#N)c(C(F)(F)F)c3)C(=O)C2(C)C)cc1F` [ENZALUTAMIDE], the IC50 [6] is reported as 130 nM, the Activity (LNCaP [5]) is reported as “Active” and the Activity (PC-3) is reported as “Active”. For the same compound, the Activity (DU-145) was “Active” and the Activity (LNCaP C4-2) was “Active”.
For `c1ccc(C2Nc3ccc4ccccc4c3C3C4CCC(C4)C23)cc1` (stereo unspecified), the IC50 (Androgen receptor [2]) was 5600 nM.
In the case of `Clc1ccc(C2Nc3ccc4ccccc4c3C3C=CCC32)cc1` (stereo unspecified), the inhibition [1] is reported as “Active” and the IC50 (Androgen receptor [2]) is reported as 1920 nM.
With `Fc1ccccc1C1Nc2ccc3ccccc3c2C2C=CCC21` (stereo unspecified) the inhibition [1] was “Active” and the IC50 (Androgen receptor [2]) was 220 nM.
With `CCOC(=O)C1Nc2ccc3ccccc3c2C2C=CCC12` (stereo unspecified) the inhibition [1] was “Active” and the IC50 (Androgen receptor [2]) was 820 nM.
With `Clc1ccccc1C1Nc2ccc3ccccc3c2C2C=CCC21` (stereo unspecified) the inhibition [7] was over 50%, the inhibition [1] was “Active” and the IC50 (Androgen receptor [8]) was 4020 nM. The IC50 (Androgen receptor [2]) was 2400 nM, the Activity (NIH3T3) was “Non-Toxic” and the Activity (PC-3) was “Active”. The Activity (DU-145) was “Active” and the Activity (LNCaP C4-2) was “Active”.
Work on `Clc1ccc(C2Nc3ccc4ccccc4c3C3C4CCC(C4)C23)cc1` (stereo unspecified) yielded an IC50 (Androgen receptor [2]) of 7450 nM.
Compound `Clc1ccc(C2Nc3ccc4ccccc4c3C3OCCCC23)c(Cl)c1` (stereo unspecified) has an IC50 (Androgen receptor [2]) of 20400 nM.
